For assay [1], the system named is Mycobacterium tuberculosis. The experiment in a line: Inhibition of multidrug resistance efflux pump in Mycobacterium tuberculosis H37Rv assessed as amikacin MIC at 1 ug/ml after 7 days by two-dimensional broth microdilution checkerboard assay. Conditions: 168 h. The gist of the method:
(§1)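 M. tuberculosis H37Rv two-dimensional broth microdilution checkerboard. MICs of INH, RIF, AMK, OFX or EtBr were determined without and with graded sub-inhibitory compound concentrations, starting at ½ MIC. Where MIC was undeterminable, the highest concentration still permitting growth was taken as ½ MIC. FIC = MIC of antibacterial in combination / MIC alone. FIC ≤0.25 was scored as synergism and ≥2 as antagonism.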
(Broth dilution looks for growth in wells or tubes with falling amounts of substance.)

The subject of assay [2] is Mycobacterium tuberculosis. The experiment in a line: Inhibition of multidrug resistance efflux pump in Mycobacterium tuberculosis H37Rv assessed as ofloxacin MIC at 1 ug/ml after 7 days by two-dimensional broth microdilution checkerboard assay. To be noted: 168 h. The method, boiled down:
as §1

For assay [3], the system named is Mycobacterium tuberculosis. The assay is described as follows: Inhibition of multidrug resistance efflux pump in Mycobacterium tuberculosis H37Rv assessed as isoniazid MIC at 1 ug/ml after 7 days by two-dimensional broth microdilution checkerboard assay. Conditions: 168 h. The method, boiled down: as §1
Assay [4] relates to Mycobacterium tuberculosis. The assay is described as follows: Inhibition of multidrug resistance efflux pump in Mycobacterium tuberculosis H37Rv assessed as rifampin MIC at 2 ug/ml after 7 days by two-dimensional broth microdilution checkerboard assay. Conditions: 168 h.
Assay [5] concerns Mycobacterium tuberculosis. The experiment in a line: Inhibition of multidrug resistance efflux pump in Mycobacterium tuberculosis H37Rv assessed as reduction in ethidium bromide MIC at 128 ug/ml after 7 days by two-dimensional broth microdilution checkerboard assay.
The subject of assay [6] is Mycobacterium tuberculosis. The experiment in a line: Inhibition of multidrug resistance efflux pump in Mycobacterium tuberculosis H37Rv assessed as amikacin MIC at 7.5 ug/ml after 7 days by two-dimensional broth microdilution checkerboard assay. To be noted: 168 h. The method, boiled down:
as §1

Assay [7] relates to Mycobacterium tuberculosis. The assay is described as follows: Inhibition of multidrug resistance efflux pump in Mycobacterium tuberculosis H37Rv assessed as ofloxacin MIC at 7.5 ug/ml after 7 days by two-dimensional broth microdilution checkerboard assay. To be noted: 168 h. The method, boiled down:
as §1

In assay [8] the test system is Mycobacterium tuberculosis. The assay is described as follows: Inhibition of multidrug resistance efflux pump in Mycobacterium tuberculosis H37Rv assessed as ofloxacin MIC at 3.75 ug/ml after 7 days by two-dimensional broth microdilution checkerboard assay. Conditions: 168 h. The gist of the method: (§2)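 M. tuberculosis H37Rv ATCC27294. MICs of INH, RIF, AMK, OFX and EtBr were determined alone and with sub-inhibitory concentrations of test compound by two-dimensional broth microdilution checkerboard. Where a compound's MIC was not determinable, the highest concentration still allowing growth was taken as ½ MIC. FIC = MIC in combination / MIC alone. FIC ≤0.25 was scored as synergism and ≥2 as antagonism.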

Assay [9] has as its system Mycobacterium tuberculosis. The assay is described as follows: Inhibition of multidrug resistance efflux pump in Mycobacterium tuberculosis H37Rv assessed as ofloxacin MIC at 1.88 ug/ml after 7 days by two-dimensional broth microdilution checkerboard assay. To be noted: 168 h. The method, boiled down:
as §2

The test system of assay [10] is Mycobacterium tuberculosis. The experiment in a line: Inhibition of multidrug resistance efflux pump in Mycobacterium tuberculosis H37Rv assessed as ethidium bromide MIC at 0.94 ug/ml after 7 days by two-dimensional broth microdilution checkerboard assay. To be noted: 168 h. The method, boiled down:
as §2

Assay [11] has as its system Mycobacterium tuberculosis. The experiment in a line: Inhibition of multidrug resistance efflux pump in Mycobacterium tuberculosis H37Rv assessed as ethidium bromide MIC at 0.47 ug/ml after 7 days by two-dimensional broth microdilution checkerboard assay. To be noted: 168 h. The gist of the method:
as §2

Assay [12] relates to Mycobacterium tuberculosis. The assay is described as follows: Inhibition of multidrug resistance efflux pump in Mycobacterium tuberculosis H37Rv assessed as ethidium bromide MIC at 0.23 ug/ml after 7 days by two-dimensional broth microdilution checkerboard assay. Conditions: 168 h. The method, boiled down: as §2
The subject of assay [13] is Mycobacterium tuberculosis. The assay is described as follows: Inhibition of multidrug resistance efflux pump in Mycobacterium tuberculosis H37Rv assessed as ethidium bromide MIC at 0.12 ug/ml after 7 days by two-dimensional broth microdilution checkerboard assay. To be noted: 168 h. The method, boiled down:
as §2

In assay [14] the test system is Mycobacterium tuberculosis. The assay is described as follows: Inhibition of multidrug resistance efflux pump in Mycobacterium tuberculosis H37Rv assessed as reduction in rifampin MIC at 7.5 ug/ml after 7 days by two-dimensional broth microdilution checkerboard assay. The gist of the method: as §1
The test system of assay [15] is Mycobacterium tuberculosis. The assay is described as follows: Inhibition of multidrug resistance efflux pump in Mycobacterium tuberculosis H37Rv assessed as reduction in ethidium bromide MIC at 7.5 ug/ml after 7 days by two-dimensional broth microdilution checkerboard assay. The method, boiled down:
as §1

SMILES strings stand for the structures.

The values that follow come from ChEMBL document CHEMBL3593164, “Rational Design and Synthesis of Thioridazine Analogues as Enhancers of the Antituberculosis Therapy” (J Med Chem, 2015).

As a reminder, the MIC is the smallest concentration in the dilution series that meets the test's criterion for growth inhibition. Take `CN1CCCCC1CCn1c2ccccc2c2ccccc21` (racemic): the minimal inhibitory concentration (MIC) turned out to be 1 µg/mL in [1], 1 µg/mL in [2], 0.1 µg/mL in [3] and 1 µg/mL in assay [4].

For the molecule `CN1CCCCC1CCn1ccc2ccc(Br)cc21` (racemic), in [5], the “fold change (FC)” value is greater than 164.

Regarding `CSc1ccc2c(c1)N(CCC1CCCCN1C)c1ccccc1S2` (stereo not given) [THIORIDAZINE], the minimal inhibitory concentration (MIC) is less than 0.0156 µg/mL in [6]; less than 0.0156 µg/mL in [7]; 1 µg/mL in [8]; 1 µg/mL in assay [9]; 6.25 µg/mL in assay [10]; 6.25 µg/mL in [11]. The MIC in assay [12] and in assay [13] was 6.25 µg/mL each time. Further, the “fold change (FC)” value in assay [14] and in assay [15] was greater than 64 throughout.
